Assay type in all cases: functional
In one experiment the test system is MCF7. The experiment can be described thus: Cytotoxicity against human MCF7 cells. The procedure, abridged: (§1)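 Human cancer cell lines tested: MCF-7 (breast), H-460 (lung) and SF-268 (central nervous system). Cytotoxicity was run by a previously published cell-line screening method. The same three lines were used to follow activity through fractionation.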
The test system of a further experiment is NCI-H460. The experiment can be described thus: Cytotoxicity against human H460 cells. In short, it runs like this:
as §1

A further experiment deals with SF-268. The experiment can be described thus: Cytotoxicity against human SF268 cells. The procedure, abridged: as §1

In brackets after ≈: the same amount, converted by molar mass.

Consider `COc1c(CC=C(C)C)c(O)c2c(O)c3c(cc2c1CC=C(C)C)O[C@H](C)CC3=O` [ADENAFLORINE A], for which the values for the concentration for 50% growth inhibition (GI50) in the experiment on MCF7, in the experiment on NCI-H460 and in the experiment on SF-268 were 0.24 µg/mL (≈ 0.585 µM), 0.16 µg/mL (≈ 0.39 µM) and 0.13 µg/mL (≈ 0.317 µM), respectively.
The corresponding values for `COc1c(CC=C(C)C)c(O)c2c(O)c3c(=O)cc(C)oc3cc2c1CC=C(C)C` [ADENAFLORINE B] are 4.3 µg/mL (≈ 10.5 µM), 2.9 µg/mL (≈ 7.1 µM) and 3.9 µg/mL (≈ 9.55 µM).
The corresponding values for `CC(=O)c1c2c(c3cc(OCC=C(C)C)c(CC=C(C)C)c(O)c3c1O)C=CC(C)(C)O2` [ADENAFLORINE C] are 1.2 µg/mL (≈ 2.75 µM), 1.1 µg/mL (≈ 2.52 µM) and 1.4 µg/mL (≈ 3.21 µM).
The like results for `CC(=O)c1c(O)c(CC=C(C)C)c2cc(OCC=C(C)C)c3c(c2c1O)OC(C)(C)C=C3` [ADENAFLORINE D] were, in that order, greater than 10 µg/mL, 9.3 µg/mL (≈ 21.3 µM) and greater than 10 µg/mL.

For orientation: GI50 means the concentration giving 50% growth inhibition. A lower GI50 goes with greater sensitivity of the cells.

Source of the values: ChEMBL document CHEMBL1146510, “New cytotoxic naphthopyrane derivatives from Adenaria floribunda” (2004).
